According to ChEMBL document CHEMBL1649079, “Pipecolic acid derivatives as small-molecule inhibitors of the Legionella MIP protein” (J Med Chem, 2011):
Activity calls are given as the source filed them. No cut-off for these calls is given here.

Tests used:
[1] = target: Outer membrane protein MIP (Legionella pneumophila, UniProt Q70YI1)
[2] = target: T1, Peptidyl-prolyl cis-trans isomerase FKBP1A (Homo sapiens, UniProt P62942); experiment: Inhibition of PPIase activity of human FKBP12 expressed in Escherichia coli by spectrophotometry
How it was run: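 Chymotrypsin-coupled PPIase assay using 20 nM FKBP12 and 40 μM succinyl-Ala-Phe-Pro-Phe-4-nitroanilide. Enzyme and substrate preincubated with or without various inhibitor concentrations for 4 min at 10 °C in 35 mM HEPES/NaOH, pH 7.8.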

[3] = target: T1, Peptidyl-prolyl cis-trans isomerase FKBP1A; experiment: Inhibition of FKBP12
Legionella pneumophila [4] = experiment: Antibacterial activity against wild type Legionella pneumophila Philadelphia-1 JR32 infected in human U937 cells at 50 uM after 24 to 48 hrs; assay type: functional, organism-based; conditions: U-937
How it was run: (§1)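 U937 macrophage-like cells infected at MOI 10, with or without 50 μM compound kept present throughout incubation. Extracellular bacteria killed with gentamicin 2 h post-infection. Infection samples plated on BCYE agar for CFU counts immediately and after 24 and 48 h.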

Legionella pneumophila [5] = experiment: Antibacterial activity against MIP protein-deficient Legionella pneumophila JR32-2 infected in human U937 cells at 50 uM after 24 to 48 hrs; assay type: functional, organism-based
How it was run: as §1

Escherichia coli = experiment: Antibacterial activity against Escherichia coli HB101 infected in human U937 cells at 50 uM after 24 to 48 hrs; assay type: functional, cell-based; conditions: U-937
How it was run: as §1

T1 sequence (P62942 whole entry): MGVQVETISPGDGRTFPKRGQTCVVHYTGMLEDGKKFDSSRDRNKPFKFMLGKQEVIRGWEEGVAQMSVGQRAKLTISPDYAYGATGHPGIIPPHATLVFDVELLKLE
Sequence of Outer membrane protein MIP (Q70YI1 21-233 limits assumed): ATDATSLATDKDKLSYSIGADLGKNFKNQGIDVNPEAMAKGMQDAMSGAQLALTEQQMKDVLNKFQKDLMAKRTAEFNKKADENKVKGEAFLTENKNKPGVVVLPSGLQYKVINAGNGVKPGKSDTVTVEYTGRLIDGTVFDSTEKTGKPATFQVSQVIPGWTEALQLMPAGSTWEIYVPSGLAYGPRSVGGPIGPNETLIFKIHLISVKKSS

Structure (SMILES) | IC50 [1] | IC50 [2] | further results
CCOC(=O)C1CCCCN1C(=O)C(=O)C(C)CC (stereo not drawn) | > 100 µM | > 30000 nM | 
COc1cc(CCCOC(=O)C2CCCCN2S(=O)(=O)Cc2ccccc2)cc(OC)c1OC (racemic) |  | 200 nM | 
CCC(C)C(=O)C(=O)N1CCCCC1C(=O)OC(CCc1ccccc1)c1ccccc1 (stereo not drawn) | > 100 µM | > 30000 nM | 
COc1cc(CCCOC(=O)C2CCCCN2S(=O)(=O)c2ccccc2)cc(OC)c1OC (stereo not drawn) |  | 120 nM | 
COc1cc(CCCOC(=O)[C@@H]2CCCCN2S(=O)(=O)Cc2ccccc2)cc(OC)c1OC |  | 200 nM | Ki [3]: 230 nM; Activity (Legionella pneumophila [4]): inactive
COc1cc(CCCOC(=O)C2CCCCN2S(=O)(=O)c2cccc(N)c2)cc(OC)c1OC (stereo not drawn) | > 100 µM | 260 nM | 
CCOC(=O)C1CCCCN1S(=O)(=O)Cc1ccccc1 (stereo not drawn) | 87 µM | 2600 nM | 
CCOC(=O)C1CCCCN1S(=O)(=O)c1ccccc1 (stereo not drawn) | > 100 µM | 3100 nM | 
COc1cc(CCCOC(=O)C2CCCCN2S(=O)(=O)c2cccc([N+](=O)[O-])c2)cc(OC)c1OC (stereo not drawn) | > 100 µM | 70 nM | 
CCOC(=O)C1CCCCN1S(=O)(=O)c1cccc([N+](=O)[O-])c1 (stereo not drawn) | > 100 µM | 2800 nM | 
CO[C@H]1C[C@@H]2CC[C@@H](C)[C@@](O)(O2)C(=O)C(=O)N2CCCC[C@H]2C(=O)O[C@H]([C@H](C)C[C@@H]2CC[C@@H](O)[C@H](OC)C2)CC(=O)[C@H](C)/C=C(\C)[C@@H](O)[C@@H](OC)C(=O)[C@H](C)C[C@H](C)/C=C/C=C/C=C/1C |  |  | Activity (Legionella pneumophila [4]): Active; Activity (Legionella pneumophila [5]): Active; Activity (Escherichia coli): Active
Nc1cccc(S(=O)(=O)N2CCCCC2C(=O)OCCCc2cccnc2)c1 (stereo not drawn) | > 100 µM | 320 nM | 
O=C(OCCCc1cccnc1)C1CCCCN1S(=O)(=O)c1cccc([N+](=O)[O-])c1 (stereo not drawn) | 32 µM | 150 nM | 
CCC(C)C(=O)C(=O)N1CCCCC1C(=O)OCCCc1cc(OC)c(OC)c(OC)c1 (stereo not drawn) | > 100 µM | 4200 nM | 
